These results are taken from paper PMC2211770 (The Journal of Experimental Medicine, 2004).

In data set [1] the target is T1, Recombinant human caspase-4 (Homo sapiens, UniProt P49662).
T1 sequence (P49662 81-270 limits assumed): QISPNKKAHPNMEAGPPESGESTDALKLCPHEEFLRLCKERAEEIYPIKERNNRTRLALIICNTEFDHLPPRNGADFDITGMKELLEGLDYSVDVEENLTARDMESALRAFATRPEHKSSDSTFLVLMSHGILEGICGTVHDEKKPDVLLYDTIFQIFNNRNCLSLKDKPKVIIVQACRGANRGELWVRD
T1 sequence (P49662 290-377 limits assumed): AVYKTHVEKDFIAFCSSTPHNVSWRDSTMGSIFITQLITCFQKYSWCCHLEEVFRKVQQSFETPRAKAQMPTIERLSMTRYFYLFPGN
Put plainly: M867 potency against recombinant human caspase-4. It counts as biochemical.

The target in data set [2] is T2, Recombinant human caspase-6 (Homo sapiens, UniProt P55212).
T2 sequence (P55212 24-179 limits assumed): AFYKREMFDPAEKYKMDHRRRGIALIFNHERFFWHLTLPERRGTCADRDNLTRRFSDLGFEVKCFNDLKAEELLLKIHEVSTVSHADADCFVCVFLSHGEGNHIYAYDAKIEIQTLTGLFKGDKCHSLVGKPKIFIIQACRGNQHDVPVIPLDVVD
T2 sequence (P55212 194-293 limits assumed): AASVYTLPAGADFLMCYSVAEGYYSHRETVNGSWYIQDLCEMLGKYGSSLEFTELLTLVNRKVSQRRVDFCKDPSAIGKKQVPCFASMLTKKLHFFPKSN
Kind of data set: M867 potency against recombinant human caspase-6. The format is biochemical.

Data set [3] concerns the target Recombinant human caspase-8 (Homo sapiens, UniProt Q14790). Put plainly: M867 potency against recombinant human caspase-8. It counts as biochemical.
Data set [4] concerns the target T3, Recombinant human caspase-5 (Homo sapiens, UniProt P51878).
T3 sequence (P51878 137-327 limits assumed): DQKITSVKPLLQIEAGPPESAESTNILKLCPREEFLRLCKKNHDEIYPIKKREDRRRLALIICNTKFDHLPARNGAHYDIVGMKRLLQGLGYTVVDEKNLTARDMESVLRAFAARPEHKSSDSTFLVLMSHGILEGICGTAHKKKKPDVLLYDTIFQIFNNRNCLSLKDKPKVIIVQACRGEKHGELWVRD
T3 sequence (P51878 347-434 limits assumed): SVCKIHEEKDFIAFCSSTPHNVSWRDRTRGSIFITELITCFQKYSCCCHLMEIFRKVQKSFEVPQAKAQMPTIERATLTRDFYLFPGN
Kind of data set: M867 potency against recombinant human caspase-5. The format is biochemical.

The subject of data set [5] is DNA fragmentation in thymocytes. Put plainly: DNA fragmentation. As to conditions: for Percentage of subdiploid cells (±SE): thymus 24 h. The format is in vivo, rat. The method in brief: (§1)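 CLP then followed: the ligated cecum was pierced through and through with a 20-gauge cannula and a silk thread was left in place for leakage. Shams had the cecum exteriorized only. Rats got 1 c.c. saline s.c., then a 2 ml/kg i.v. bolus of vehicle or test compound and 2 ml/h/kg infusion for 24 h. In the titration, doses were 0–10 mg/kg/h with one rat per dose. Thymus taken 24 h post-surgery.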

Data set [6] deals with T4, Recombinant human caspase-3 (Homo sapiens, UniProt P42574).
T4 sequence (P42574 29-175 limits assumed): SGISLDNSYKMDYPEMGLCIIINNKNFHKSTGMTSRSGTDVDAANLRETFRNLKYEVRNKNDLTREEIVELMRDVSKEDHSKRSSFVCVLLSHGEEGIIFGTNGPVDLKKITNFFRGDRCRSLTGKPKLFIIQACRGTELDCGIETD
T4 sequence (P42574 176-277 limits assumed): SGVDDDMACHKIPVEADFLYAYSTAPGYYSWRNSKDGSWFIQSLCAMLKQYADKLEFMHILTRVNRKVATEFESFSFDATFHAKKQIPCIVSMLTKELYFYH
Kind of data set: M867 potency against recombinant human caspase-3. It counts as biochemical.

Data set [7] deals with αII-spectrin cleavage in thymocytes. Kind of data set: αII-spectrin cleavage in the thymus of CLP-induced septic rats. The format is in vivo, rat. As to conditions: for Spectrin cleavage OD (±SE): thymus 24 h. In short, it runs like this:
as §1

In data set [8] the target is T5, Recombinant human caspase-1 (Homo sapiens, UniProt P29466).
T5 sequence (P29466 120-297 limits assumed): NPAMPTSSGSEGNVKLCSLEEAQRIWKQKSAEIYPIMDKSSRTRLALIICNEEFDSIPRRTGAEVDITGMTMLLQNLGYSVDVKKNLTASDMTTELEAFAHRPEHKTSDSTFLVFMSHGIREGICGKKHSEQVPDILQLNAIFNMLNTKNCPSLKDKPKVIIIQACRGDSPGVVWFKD
T5 sequence (P29466 317-404 limits assumed): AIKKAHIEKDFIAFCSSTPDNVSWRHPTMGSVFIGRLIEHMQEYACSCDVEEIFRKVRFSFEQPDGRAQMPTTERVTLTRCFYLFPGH
Kind of data set: M867 potency against recombinant human caspase-1. The format is biochemical.

The test system of data set [9] is basal apoptotic parameters. Kind of data set: Basal apoptotic parameters in sham-operated animals. It counts as in vivo, rat. As to conditions: sham-operated animals (unpublished data).
The target in data set [10] is T6, Recombinant human caspase-7 (Homo sapiens, UniProt P55210).
T6 sequence (P55210 24-198 limits assumed): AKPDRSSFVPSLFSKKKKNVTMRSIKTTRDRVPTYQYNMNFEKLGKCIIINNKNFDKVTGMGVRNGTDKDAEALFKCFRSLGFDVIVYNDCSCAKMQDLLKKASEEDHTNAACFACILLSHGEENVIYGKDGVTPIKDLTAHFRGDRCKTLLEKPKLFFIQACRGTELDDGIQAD
T6 sequence (P55210 207-303 limits assumed): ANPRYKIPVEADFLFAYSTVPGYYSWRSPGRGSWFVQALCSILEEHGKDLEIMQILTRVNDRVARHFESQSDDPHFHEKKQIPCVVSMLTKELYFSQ
Kind of data set: M867 potency against recombinant human caspase-7. The format is biochemical.

Data set [11] can be described thus: Drug levels in plasma, blood and spleen of rats under continuous i.v. infusion. It counts as in vivo. As to conditions: rat, intravenous, 2 mg/kg/h. In short, it runs like this: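 Test compound was given to rats by continuous i.v. infusion after a 2 ml/kg bolus, delivered at 2 ml/h/kg for 24 h. Dose rates were 2 mg/kg/h for plasma and spleen levels, and 0.5 or 1.5 mg/kg/h for blood levels.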

The next data set relates to caspase-3 processing. Kind of data set: Caspase-3 Western blotting on thymus extracts of CLP rats dosed with M867. As to conditions: all M867 doses. It counts as in vivo, rat. In short, it runs like this:
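Female Sprague-Dawley rats (250–300 g) had CLP via a 20-gauge through-and-through cecal puncture with a silk wick. Test compound was given as an i.v. femoral catheter bolus (2 ml/kg) then infused at 0–10 mg/kg/h for 24 h (vehicle n = 6; n = 1 per dose). Thymus lysates (40 μg, heat-denatured) were run on 10–20% SDS-PAGE and probed with rabbit anti-caspase-3 (1:2,000) and HRP anti-rabbit, with chemiluminescent detection.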
(In general: In western blotting, separated proteins are transferred to a membrane and probed.)

Data set [12] addresses T7, Recombinant human caspase-10 (Homo sapiens, UniProt Q92851).
T7 sequence (Q92851 220-415 limits assumed): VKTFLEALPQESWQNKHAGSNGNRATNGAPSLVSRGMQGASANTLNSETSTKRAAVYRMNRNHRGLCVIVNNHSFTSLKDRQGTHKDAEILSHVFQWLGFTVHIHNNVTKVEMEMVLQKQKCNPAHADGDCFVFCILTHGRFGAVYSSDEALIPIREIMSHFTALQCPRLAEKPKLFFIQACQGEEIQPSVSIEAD
T7 sequence (Q92851 416-521 limits assumed): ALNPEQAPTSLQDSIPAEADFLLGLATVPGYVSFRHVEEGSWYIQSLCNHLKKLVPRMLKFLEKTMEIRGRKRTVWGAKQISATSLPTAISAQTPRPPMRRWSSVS
Kind of data set: M867 potency against recombinant human caspase-10. It counts as biochemical.

The test system of data set [13] is DNA fragmentation in cultured primary rat thymocytes. Put plainly: DNA fragmentation. It counts as cell-based. In short, it runs like this: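 Thymocytes were cultured for 24 h at 10 × 10^6 cells/ml in CytoSF4 plus l-glutamine and antibiotics, with test compound at a range of concentrations. Cells fixed 30 min on ice in 70% EtOH and stained in PBS/0.1% Triton X-100/RNase A/25 μg/ml PI. Subdiploid DNA by flow cytometry, 20,000 events, duplicate samples, debris gated out on forward scatter. IC50 by 4-parameter fit.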

The target in data set [14] is T8, Recombinant human caspase-2 (Homo sapiens, UniProt P42575).
T8 sequence (P42575 170-325 limits assumed): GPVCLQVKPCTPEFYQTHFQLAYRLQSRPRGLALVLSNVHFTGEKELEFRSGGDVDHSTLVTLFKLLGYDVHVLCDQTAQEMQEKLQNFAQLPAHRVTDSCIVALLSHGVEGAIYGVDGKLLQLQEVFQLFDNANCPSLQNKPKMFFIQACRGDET
T8 sequence (P42575 348-452 limits assumed): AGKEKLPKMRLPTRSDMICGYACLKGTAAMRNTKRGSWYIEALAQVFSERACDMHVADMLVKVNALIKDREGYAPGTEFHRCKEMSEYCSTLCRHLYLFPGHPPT
Kind of data set: M867 potency against recombinant human caspase-2. The format is biochemical.

Data set [15] has as its system αII-spectrin cleavage in cultured primary rat thymocytes. Put plainly: αII-spectrin cleavage in cultured primary rat thymocytes. The format is cell-based. As to conditions: read-out: IC50 spectrin, average of two to four experiments (single for zVAD-fmk and M808). In short, it runs like this: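 Rat thymocytes, isolated by tissue grinding in cold PBS/glucose/glutamine/1% FBS and filtered, were kept 24 h at 10 × 10^6 cells/ml in CytoSF4 with l-glutamine and antibiotics over a test compound concentration series. The read-out is the caspase-3-generated p120 αII-spectrin neoepitope. IC50 from a 4-parameter curve fit.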

Where [16] appears, read: crude extrapolation, septic rats (Fig. 4).
Setting [17] is: septic rats, continuous i.v. infusion.

The structures appear in SMILES notation. Residues, ends and D or L forms follow the SMILES beside them. *: point of attachment. Cbz = O=C(OCc1ccccc1)*; CH2F = FC* Bounds are passed on as bounds.

Sequence of Recombinant human caspase-8 (Q14790 217-374 limits assumed): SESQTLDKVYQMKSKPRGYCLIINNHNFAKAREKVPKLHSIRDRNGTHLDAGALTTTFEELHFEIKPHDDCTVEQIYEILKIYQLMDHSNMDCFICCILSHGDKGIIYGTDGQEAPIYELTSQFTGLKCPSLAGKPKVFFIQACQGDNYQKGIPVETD
Sequence of Recombinant human caspase-8 (Q14790 385-479 limits assumed): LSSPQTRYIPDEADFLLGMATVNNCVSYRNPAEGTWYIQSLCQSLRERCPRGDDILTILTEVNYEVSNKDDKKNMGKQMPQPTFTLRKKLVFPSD

Take `CCCCCN(C)CC(=O)[C@H](CC(=O)O)NC(=O)[C@H](CC)n1cc(C(C)(C)C)nc(NCc2nonc2C)c1=O` [M867, (3S)-3-({(2S)-2-[5-tert-butyl-3-{[(4-methyl-1,2,5-oxadiazol-3-yl)methyl]amino}-2-oxopyrazin-1(2H)-yl]butanoyl}amino)-5-[methyl(pentyl)amino]-4-oxopentanoic acid]: the Ki (in general, the dissociation constant of the complex between target and ligand, obtained from inhibition or displacement) in data set [1] came out at 495 nM; in data set [2] it was 3440 nM; in [3] it was 4030 nM; in [4], 805 nM; in data set [6] it was 1.4 nM; in [8] it was 107 nM. Further, the Ki in data set [10] was 8.9 nM; in data set [12], 29500 nM; in [14], more than 100000 nM. Also, in data set [5] (CLP rats, i.v. infusion over 24 h after CLP, first experiment (Fig. 2 D, n = 10)), the “reduction of DNA fragmentation in thymocytes” value is on record as 57%. Also, the “Percentage of subdiploid cells (±SE)” value in [5] (CLP rats, first experiment (n = 10; vehicle 25.12, sham 1.23)) worked out at 11.61 ± 2.95%; in data set [5] (CLP rats, second experiment (n = 4-5; vehicle 33.49, sham 0.37)) it was 13.25 ± 4.70%. The “in vivo IC50 DNA fragmentation” value in data set [5] (setting [16]) is 2 mg/kg/h. Also, the “drug levels needed to inhibit DNA cleavage compared with αII-spectrin cleavage” value in data set [5] (experimental peritonitis, rats) is listed as “fourfold”. Moreover, the “doses fully inhibiting DNA fragmentation” value in data set [5] (setting [17]) is listed as “above 5 mg/kg/h”. Further, in [5] (septic rats, doses up to 10 mg/kg/h), the “effect on DNA fragmentation in dose titration” value is “almost abrogated”. Further, the “reduction of αII-spectrin cleavage in thymocytes” value in data set [7] (CLP rats, i.v. infusion over 24 h after CLP, first experiment (Fig. 2 C, n = 10)) is 88%. Moreover, the “Spectrin cleavage OD (±SE)” value was found to be 0.30 ± 0.01 OD in data set [7] (CLP rats, first experiment (n = 10; vehicle 0.97, sham 0.21)) and 0.18 ± 0.01 OD in data set [7] (CLP rats, second experiment (n = 4-5; vehicle 0.58, sham 0.12)). In addition, in data set [7] (setting [16]), the “in vivo IC50 αII-spectrin cleavage” value is listed as 0.5 mg/kg/h. Further, the “inhibition of αII-spectrin cleavage” value in data set [7] (septic rats, 2 mg/kg/h) is reported as “almost complete inhibition”. In addition, the “doses achieving abolition of αII-spectrin cleavage” value in [7] (setting [17]) is reported as “below 2 mg/kg/h”. The “effect on basal apoptotic parameters” value in data set [9] is listed as “no effect”. Moreover, the concentration at 24 h in data set [11] (plasma) is 650 ± 180 nM; in [11] (spleen) it was 370 ± 100 nM. The caspase-3 processing result with caspase-3 processing was “processed equally well”. For the same compound, the “effect on DNA fragmentation” value in [13] (0.1 μM, cultured thymocytes) is listed as “without affecting”.

Consider `COC(=O)C[C@H](NC(=O)[C@H](C)NC(=O)[C@@H](NC(=O)OCc1ccccc1)C(C)C)C(=O)CF` [zVAD-fmk, zVAD-fluoromethyl ketone, reference compound] (Cbz-Val-Ala-Asp(OMe)-CH2F), for which the IC50 (commonly the concentration needed to halve the response being measured) in data set [13] (read-out: IC50 subdiploid, cultured rat thymocytes, average of two to four experiments (single for zVAD-fmk and M808)) turned out to be 25000 nM; in data set [15] it was 600 nM.
